Laboratory results: ChEMBL document CHEMBL2010686, “Influence of the active compounds of Perilla frutescens leaves on lipid membranes” (J Nat Prod, 2012)
Active and inactive are the calls of the source. No cut-off for these calls is given here.

Tests used:
Lipid bilayer [1] = experiment: Binding affinity to 1,2-dimyristoyl-sn-glycero-3-phosphocholine bilayer assessed as change in main phase transition temperature at low concentration by differential scanning calorimetry; format: physicochemical
How it was run: (§1)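 Differential scanning calorimetry on 15 mM multilamellar DMPC vesicles in 50 mM sodium phosphate (ionic strength 154 mM with NaCl, pH 7.5). Terpenoid added in MeOH (below 10 μL); the x = 0 control received 10 μL MeOH. Terpenoid mole fraction varied from 0 to 0.15. Main-transition Tm, pretransition temperature and transition enthalpy were read from the thermograms.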

Lipid bilayer [2] = experiment: Binding affinity to 1,2-dimyristoyl-sn-glycero-3-phosphocholine bilayer assessed as decrease in main phase transition temperature at high concentration by differential scanning calorimetry (reference value: 24.4 deg C); format: physicochemical; how it was run: as §1
[3] = 1,2-dimyristoyl-sn-glycero-3-phosphocholine bilayer-water partition coefficient, K of the compound at 300 uM by isothermal titration calorimetry at 35 deg C; format: physicochemical; settings: DMPC vesicles/water
How it was run: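 DMPC vesicles hydrated in 50 mM sodium phosphate (ionic strength 154 mM with NaCl, pH 7.5), extruded at 35 °C through 100 nm filters. Lipid suspension (1–20 mM) injected in small aliquots into ~300 μM terpenoid in the ITC cell (1.409 mL). Integrated heats per injection fitted with a dilution-heat term to give K and ΔH. ΔG0 = −RTln(55.5K). ΔCP from linear regression of ΔH versus temperature.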

Lipid bilayer [4] = experiment: Binding affinity to 1,2-dimyristoyl-sn-glycero-3-phosphocholine bilayer assessed as increase in pre-transition temperature at low concentration by differential scanning calorimetry (reference value: 12.7 deg C); format: physicochemical; how it was run: as §1
Lipid bilayer [5] = experiment: Binding affinity to Me-5-DSA labelled 1,2-dimyristoyl-sn-glycero-3-phosphocholine bilayer containing assessed as change in membrane fluidity by electron paramagnetic resonance spectroscopy
How it was run: (§2)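 DMPC membranes carrying a spin label, either pure or with terpenoid at 15 mol % (Me-5-DSA also over a concentration series). Samples held in hematocrit tubes and equilibrated 10 min at 35 °C. X-band spectra (~9.4 GHz, ~2 mW, 100 kHz modulation, 1 G amplitude), usually five scans summed. Order parameter from hyperfine splittings. Rotational correlation times from central-line width and line heights as a fluidity measure.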

Lipid bilayer [6] = experiment: Binding affinity to Me-16-DSA labelled 1,2-dimyristoyl-sn-glycero-3-phosphocholine bilayer containing assessed as change in membrane fluidity by electron paramagnetic resonance spectroscopy; how it was run: as §2
Lipid bilayer [7] = experiment: Binding affinity to 5-DSA labelled 1,2-dimyristoyl-sn-glycero-3-phosphocholine bilayer containing assessed as change in membrane fluidity by electron paramagnetic resonance spectroscopy; how it was run: as §2
Lipid bilayer [8] = experiment: Binding affinity to CSL labelled 1,2-dimyristoyl-sn-glycero-3-phosphocholine bilayer containing assessed as change in membrane fluidity by electron paramagnetic resonance spectroscopy; how it was run: as §2

Activity (Lipid bilayer [1]) | T (Lipid bilayer [2]) [°C] | Ko [3] [M⁻¹] | T (Lipid bilayer [4]) [°C] | Activity (Lipid bilayer [5]) | Activity (Lipid bilayer [6]) | Activity (Lipid bilayer [7]) | Activity (Lipid bilayer [8]) | Activity [3] | Structure (SMILES)
Not Active | 16.3 | 10900 | 14.5 | inactive | inactive | inactive | inactive | – | C=C(C)[C@H]1CC=C(C)CC1 [D-LIMONENE]
– | – | – | – | – | – | – | – | Not Active | C=C(C)[C@@H]1CC=C(C(=O)O)CC1 [PERILLIC ACID]
Not Active | 19.4 | 305 | – | inactive | inactive | inactive | inactive | – | C=C(C)[C@@H]1CC=C(CO)CC1 [PERILLYL ALCOHOL]

Structure (SMILES) | Activity (Lipid bilayer [1]) | T (Lipid bilayer [2]) [°C] | Ko [3] [M⁻¹] | T (Lipid bilayer [4]) [°C] | Activity (Lipid bilayer [5]) | Activity (Lipid bilayer [6]) | Activity (Lipid bilayer [7]) | Activity (Lipid bilayer [8]) | Activity [3]
C=C(C)C1CC=C(C=O)CC1 (stereo not drawn) [PERILLALDEHYDE] | Not Active | 19.4 | 215 | – | inactive | inactive | inactive | inactive | –
